pIC50: −log10 of the molar value.
Columns and labels:
[1] = molecular target: T1, Group 10 secretory phospholipase A2 (Homo sapiens) (UniProt O15496); assay: Inhibition of human group 10 sPLA2 at […] by fluorescence assay
T1 sequence (whole entry): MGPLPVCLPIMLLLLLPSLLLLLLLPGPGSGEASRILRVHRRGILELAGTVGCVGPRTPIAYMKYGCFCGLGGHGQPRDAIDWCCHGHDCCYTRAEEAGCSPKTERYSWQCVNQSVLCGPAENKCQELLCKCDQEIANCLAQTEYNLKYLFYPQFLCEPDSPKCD

[2] = molecular target: T2, Phospholipase A2 group V (Homo sapiens) (UniProt P39877); assay: Inhibition of human group 5 sPLA2 at […] by fluorescence assay
T2 sequence (whole entry): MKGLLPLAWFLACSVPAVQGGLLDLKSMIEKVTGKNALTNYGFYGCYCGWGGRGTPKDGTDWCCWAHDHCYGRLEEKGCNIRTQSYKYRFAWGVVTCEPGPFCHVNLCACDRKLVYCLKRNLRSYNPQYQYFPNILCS

[3] = molecular target: T3, Phospholipase A2, membrane associated (Homo sapiens, UniProt P14555); assay: Inhibition of human group 2A sPLA2 by fluorescence assay
T3 sequence (P14555 whole entry): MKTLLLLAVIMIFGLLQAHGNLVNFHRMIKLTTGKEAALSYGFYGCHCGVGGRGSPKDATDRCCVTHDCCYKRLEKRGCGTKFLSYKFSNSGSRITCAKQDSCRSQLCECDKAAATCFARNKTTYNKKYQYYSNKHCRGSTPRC
Method in brief: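 Continuous fluorimetric assay with recombinant human GIIA sPLA2 (6 ng/well) on pyrPG vesicles, pH 8.0 Tris buffer with Ca2+, KCl and BSA. Readout at ex 342/em 395 nm, initial slopes. […] Nonlinear variable-slope sigmoidal fit gives IC50; mean of duplicate or triplicate analyses with SD.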

[4] = molecular target: T4, Phospholipase A2 group V (Homo sapiens, UniProt P39877); assay: Inhibition of human group 5 sPLA2 by fluorescence assay
T4 sequence (P39877 whole entry): T2 sequence (whole entry)
Method in brief: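 Recombinant human GV sPLA2 (12.5 ng/well) with pyrPG vesicle substrate in Tris-HCl pH 8.0, KCl, CaCl2 and BSA. Monitored by fluorescence (342/395 nm), using initial slopes. […] IC50 by variable-slope sigmoidal regression on log concentration; duplicate or triplicate runs, mean with SD.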

[5] = molecular target: T5, Group 10 secretory phospholipase A2 (Homo sapiens, UniProt O15496); assay: Inhibition of human group 10 sPLA2 by fluorescence assay
T5 sequence (O15496 whole entry): T1 sequence (whole entry)

[6] = molecular target: T6, Phospholipase A2, membrane associated (Homo sapiens) (UniProt P14555); assay: Inhibition of human group 2A sPLA2 at […] by fluorescence assay
T6 sequence (whole entry): T3 sequence (P14555 whole entry)

[7] = molecular target: T7, Phospholipase A2 group V (Mus musculus, UniProt P97391); assay: Inhibition of mouse group 5 sPLA2 by fluorescence assay
T7 sequence (P97391 whole entry): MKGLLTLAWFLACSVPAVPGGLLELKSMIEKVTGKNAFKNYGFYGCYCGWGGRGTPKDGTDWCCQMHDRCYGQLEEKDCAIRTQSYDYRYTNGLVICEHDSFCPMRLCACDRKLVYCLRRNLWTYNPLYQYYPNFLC

[8] = molecular target: T8, Group 10 secretory phospholipase A2 (Mus musculus) (UniProt Q9QXX3); assay: Inhibition of mouse group 10 sPLA2 by fluorescence assay; details: concentration not given here
T8 sequence (whole entry): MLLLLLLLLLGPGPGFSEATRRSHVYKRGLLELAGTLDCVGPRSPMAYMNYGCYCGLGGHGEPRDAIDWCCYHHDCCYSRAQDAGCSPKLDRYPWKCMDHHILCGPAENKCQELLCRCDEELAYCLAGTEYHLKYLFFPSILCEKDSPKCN
Method in brief: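 Mouse GX sPLA2, recombinant, 10.7 ng per well, in 50 mM Tris-HCl pH 8.0 with 50 mM KCl, 1 mM CaCl2 and BSA. Started with pyrPG vesicles and read at ex 342/em 395 nm. Percent inhibition from initial fluorescence slopes at five concentrations. IC50 from a variable-slope sigmoidal dose-response fit.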

[9] = molecular target: T9, Phospholipase A2, membrane associated (Mus musculus, UniProt P31482); assay: Inhibition of mouse group 2A sPLA2 by fluorescence assay
T9 sequence (P31482 whole entry): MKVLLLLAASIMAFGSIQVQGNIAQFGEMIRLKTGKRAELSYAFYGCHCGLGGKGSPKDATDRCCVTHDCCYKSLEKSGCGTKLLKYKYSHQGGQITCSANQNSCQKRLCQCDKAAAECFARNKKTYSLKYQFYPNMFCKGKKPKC

SMILES | inhibition [1] [%] | inhibition [2] [%] | pIC50 [3] | pIC50 [4] | pIC50 [5] | inhibition [6] [%] | pIC50 [7] | inhibition [8] [%] | pIC50 [9]
CCCCCCCCCCCCCCC(=O)C(=O)NCCCCC(=O)O | 7 | 49 | 4.93 |  |  |  |  |  | 
CCCCCCCCCCCCCCC(=O)C(=O)N[C@@H](Cc1ccccc1)C(=O)O |  |  | < 5.78 | < 5.78 | < 5.78 |  |  |  | 
CCCCCCCCCCCCCCC(=O)C(=O)NCCC(=O)O | 18 | 47 | 5.25 |  |  |  |  |  | 
CCCCCCCCCCCCCCC(=O)C(=O)NCC(=O)OC | 22 | 9 |  |  |  | 3 |  |  | 
CCCCCCCCCCCCCCC(=O)C(=O)NCC(=O)O | 23 | 43 | 5.38 |  |  |  |  |  | 
CCCCCCCCCCCCCCC(=O)C(=O)N[C@H](CC(C)C)C(=O)O |  |  | 5.76 | 5.82 | < 5.78 |  |  |  | 
CCCCCCCCCCCCCCCC(=O)N[C@@H](CC(C)C)C(=O)O |  |  | < 5.78 | < 5.78 |  |  |  |  | 
CCCCCCCCCCCCCCC(=O)C(=O)N[C@@H](CC(C)C)C(=O)O | 50 |  | 6.52 | 6.36 |  |  | 5.59 | 58 | 6.74
